Measured values taken from ChEMBL document CHEMBL1146753, “Tetrahydroisoquinolines as subtype selective estrogen agonists/antagonists” (Bioorg Med Chem Lett, 2004).

How the values were obtained:
[1] = molecular target: T1, Estrogen receptor (Homo sapiens, UniProt P03372); assay: In vitro concentration required to inhibit [3H]estradiol binding to human estrogen receptor alpha expressed in 293T cells; assay type: cell-based
T1 sequence (P03372 whole entry): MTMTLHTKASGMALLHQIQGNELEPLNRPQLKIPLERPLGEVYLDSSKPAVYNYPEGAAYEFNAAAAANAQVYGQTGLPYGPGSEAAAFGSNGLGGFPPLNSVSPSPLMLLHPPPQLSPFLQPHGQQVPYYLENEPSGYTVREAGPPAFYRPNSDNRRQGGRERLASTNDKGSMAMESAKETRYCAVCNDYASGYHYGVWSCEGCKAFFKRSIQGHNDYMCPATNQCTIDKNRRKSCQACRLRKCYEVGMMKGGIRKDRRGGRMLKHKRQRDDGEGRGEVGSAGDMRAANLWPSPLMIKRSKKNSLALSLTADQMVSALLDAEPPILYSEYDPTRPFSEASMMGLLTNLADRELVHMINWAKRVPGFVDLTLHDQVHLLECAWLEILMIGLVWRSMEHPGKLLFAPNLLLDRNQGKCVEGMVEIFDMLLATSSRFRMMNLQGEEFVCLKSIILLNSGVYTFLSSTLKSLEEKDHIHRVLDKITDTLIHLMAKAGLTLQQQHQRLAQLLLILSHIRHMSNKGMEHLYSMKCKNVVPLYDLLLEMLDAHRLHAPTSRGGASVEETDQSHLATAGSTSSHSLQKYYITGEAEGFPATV

[2] = molecular target: Estrogen receptor beta (Homo sapiens, UniProt Q92731); assay: In vitro concentration required to inhibit [3H]estradiol binding to human estrogen receptor beta expressed in 293T cells; assay type: cell-based
Outline: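 Increasing competitor concentrations from DMSO stocks. Incubated 16 h at 4 °C. Dextran-coated charcoal for 15 min at room temperature, then centrifuged. Supernatant counted by scintillation. Means of ≥3 experiments.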

[3] = tested on: MCF7; assay: Percent inhibition of antagonistic activity in MCF-7 cell lines derived from breast tumors that predominantly express ER-alpha; assay type: functional, Homo sapiens
[4] = tested on: MCF7; assay: Inhibitory concentration required for antagonistic activity in MCF-7 cell lines derived from breast tumors that predominantly express ER-alpha; assay type: functional, cell-based; details: Homo sapiens
[5] = tested on: MCF7; assay: Effective concentration required for agonistic activity in MCF-7 cell lines derived from breast tumors that predominantly express ER-alpha; assay type: functional, cell-based; details: Homo sapiens
Outline: (§1)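 MCF7 cells plated at 6000/well in IMDM with 5% FBS and attached overnight. Steroid-depleted over 48 h with two changes of medium containing 5% charcoal-dextran stripped FBS. Compounds given as log dilutions from 10^-13 to 10^-6 M in 0.1% DMSO, 8 replicate wells each. Medium and compound renewed at day 4. DNA content measured by Hoechst 33258 after 7 days total exposure.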

[6] = tested on: MCF7; assay: Percent agonistic activity in MCF-7 cell lines derived from breast tumors that predominantly express ER-alpha; assay type: functional, Homo sapiens; outline: as §1

Sequence of Estrogen receptor beta (Q92731 whole entry): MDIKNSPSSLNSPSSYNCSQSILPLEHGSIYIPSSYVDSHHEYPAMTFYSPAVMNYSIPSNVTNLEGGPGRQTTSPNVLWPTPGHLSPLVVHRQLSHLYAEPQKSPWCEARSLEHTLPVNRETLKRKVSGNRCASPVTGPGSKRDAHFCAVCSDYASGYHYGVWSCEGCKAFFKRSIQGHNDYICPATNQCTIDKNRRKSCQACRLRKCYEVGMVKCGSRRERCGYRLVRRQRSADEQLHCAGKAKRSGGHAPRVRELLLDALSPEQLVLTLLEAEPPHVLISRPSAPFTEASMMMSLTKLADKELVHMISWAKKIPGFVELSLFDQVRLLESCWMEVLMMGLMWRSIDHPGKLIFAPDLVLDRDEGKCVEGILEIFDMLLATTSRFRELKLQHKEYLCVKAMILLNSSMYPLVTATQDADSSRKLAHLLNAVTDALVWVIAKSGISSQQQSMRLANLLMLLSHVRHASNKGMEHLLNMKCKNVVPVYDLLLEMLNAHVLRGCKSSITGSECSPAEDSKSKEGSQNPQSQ

SMILES	IC50 [1] [µM]	IC50 [2] [µM]	Inhibition [3] [%]	IC50 [4] [µM]	EC50 [5] [µM]	Activity [6] [%]
O=C(N1CCc2cc(O)ccc2C1c1ccc(Br)cc1)C(F)(F)F (stereo unspecified)	0.165	0.022	–	–	–	–
Oc1ccc2c(c1)CCN(c1ccccc1)C2Cc1ccccc1 (stereo unspecified)	0.0067	0.0664	–	–	–	–
Oc1ccc2c(c1)CCN(c1ccccc1)C2c1ccc(OCCN2CCCC2)cc1 (stereo unspecified)	0.0115	0.0222	–	–	–	–
O=C(c1ccccc1)N1CCc2cc(O)ccc2C1c1ccc(OCCN2CCCC2)cc1 (stereo unspecified)	0.562	2.25	–	–	–	–
O=S(=O)(c1ccc2ccccc2c1)N1CCc2cc(O)ccc2C1c1ccc(OCCN2CCCC2)cc1 (stereo unspecified)	0.112	1.08	–	–	–	–
Oc1ccc2c(c1)CCN(c1ccccc1)C2c1cccs1 (stereo unspecified)	0.05	0.0263	–	–	–	–
O=C(N1CCc2cc(O)ccc2C1c1ccccc1)C(F)(F)F (stereo unspecified)	0.235	0.0274	–	–	–	–
O=C(N1CCc2cc(O)ccc2[C@@H]1c1ccc(O)cc1)C(F)(F)F	> 3.2	> 3.2	–	–	–	–
Cc1ccc(S(=O)(=O)N2CCc3cc(O)ccc3C2c2ccc(OCCN3CCCC3)cc2)cc1 (stereo unspecified)	0.0248	0.0712	66	0.0298	–	–
Oc1ccc2c(c1)CCN(c1ccccc1)C2C1CCCCC1 (stereo unspecified)	0.0298	0.099	–	–	0.0111	93
O=S(=O)(c1ccccc1)N1CCc2cc(O)ccc2C1c1ccc(OCCN2CCCC2)cc1 (stereo unspecified)	0.0052	0.0185	–	–	–	–
O=S(=O)(c1ccccc1)N1Cc2cc(O)ccc2C(c2ccc(O)cc2)C1 (stereo unspecified)	0.12	0.0417	–	–	–	–
O=C(N1CCc2cc(O)ccc2C1c1ccc(OCCN2CCCC2)cc1)C(F)(F)F (stereo unspecified)	0.0287	0.0933	83	0.0866	–	–
Oc1ccc2c(c1)CCN(c1ccccc1)C2CC1CCCCC1 (stereo unspecified)	0.0531	0.295	–	–	–	–
CC(C)C1c2ccc(O)cc2CCN1c1ccccc1 (stereo unspecified)	0.0427	0.18	–	–	–	–
Oc1ccc2c(c1)CCN(c1ccccc1)C2c1ccccc1 (stereo unspecified)	0.0307	0.0488	–	–	–	–
O=C(N1CCc2cc(O)ccc2C1c1cccs1)C(F)(F)F (stereo unspecified)	0.385	0.0635	–	–	–	–
CCCc1ccc(S(=O)(=O)N2CCc3cc(O)ccc3C2c2ccc(OCCN3CCCC3)cc2)cc1 (stereo unspecified)	0.0294	0.133	–	–	–	–
Oc1ccc2c(c1)CCN(Cc1ccc3c(c1)OCO3)C2c1ccc(OCCN2CCCC2)cc1 (stereo unspecified)	0.0092	0.22	–	–	–	–
O=C(c1ccccc1)N1Cc2cc(O)ccc2C(c2ccc(O)cc2)C1 (stereo unspecified)	0.16	0.0279	–	–	–	–
O=S(=O)(c1cccc2ccccc12)N1CCc2cc(O)ccc2C1c1ccc(OCCN2CCCC2)cc1 (stereo unspecified)	0.0056	0.0213	96	0.0513	–	–
O=C(N1Cc2cc(O)ccc2C(c2ccc(O)cc2)C1)C(F)(F)F (stereo unspecified)	0.123	0.0114	–	–	–	–
O=C(N1CCc2cc(O)ccc2[C@H]1c1ccc(O)cc1)C(F)(F)F	0.0536	0.0089	–	–	–	–
CN(C)C(=O)/C=C/c1ccc(N2CCc3cc(O)ccc3C2c2ccccc2)cc1 (stereo unspecified)	0.008	0.0087	–	–	–	–
O=C(/C=C/c1ccc(N2CCc3cc(O)ccc3C2c2ccccc2)cc1)N1CCOCC1 (stereo unspecified)	0.0059	0.0048	–	–	–	–
O=S(=O)(c1cccc2ccccc12)N1Cc2cc(O)ccc2C(c2ccc(O)cc2)C1 (stereo unspecified)	0.028	0.0107	–	–	–	–
Oc1ccc(C2CN(Cc3ccccc3)Cc3cc(O)ccc32)cc1 (stereo unspecified)	0.0201	0.0131	–	–	–	–
CCOC(=O)N1CCc2cc(O)ccc2C1c1ccc(OCCN2CCCC2)cc1 (stereo unspecified)	0.0443	0.293	–	–	–	–
Oc1ccc2c(c1)CCN(Cc1ccccc1)C2c1ccc(OCCN2CCCC2)cc1 (stereo unspecified)	0.0047	0.0422	–	–	–	–
